Measured values taken from ChEMBL document CHEMBL1629436, “Synthesis and biological evaluation of new camptothecin derivatives obtained by modification of position 20” (Bioorg Med Chem, 2010).
Calls of active or inactive are those of the source. The calls are words filed in the database; no cut-off is given here.

Columns and labels:
A2B1 = assay: Cytotoxicity against mouse A2B1 cells after 24 to 96 hrs by MTS assay; assay type: functional, cell-based
Summary of the method: (§1)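 Mouse transgenic lines plated at 10^3 cells/well and left 24 h to attach. Drugs diluted in medium were added for 24 or 96 h. CellTiter 96 AQueous One (MTS) reagent was then added for 1 h at 37 °C, with absorbance read at 490 nm. Each condition was run in quintuplicate, and cytotoxicity was expressed as percent of controls.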

B3 [1] = assay: Cytotoxicity against mouse B3 cells after 24 to 96 hrs by MTS assay; assay type: functional, cell-based; summary of the method: as §1
yA3 [2] = assay: Induction apoptosis in mouse yA3 cells assessed as ROS production at 10 uM/L using DCFH-DA by flow cytometry relative to control; assay type: functional, cell-based
Summary of the method: (§2)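 Transgenic mouse cells exposed to compound at 10 µmol/L. ROS generation was measured by flow cytometry using the probe DCFH-DA.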

[3] = biological target: DNA topoisomerase 2-alpha (Homo sapiens) (UniProt P11388); assay: Inhibition of human recombinant topoisomerase 2alpha-mediated relaxation of supercoiled pBR322 at up to 100 uM after 60 mins using ethidium bromide staining by agarose gel electrophoresis
Chain of DNA topoisomerase 2-alpha (Homo sapiens) (P11388 whole entry): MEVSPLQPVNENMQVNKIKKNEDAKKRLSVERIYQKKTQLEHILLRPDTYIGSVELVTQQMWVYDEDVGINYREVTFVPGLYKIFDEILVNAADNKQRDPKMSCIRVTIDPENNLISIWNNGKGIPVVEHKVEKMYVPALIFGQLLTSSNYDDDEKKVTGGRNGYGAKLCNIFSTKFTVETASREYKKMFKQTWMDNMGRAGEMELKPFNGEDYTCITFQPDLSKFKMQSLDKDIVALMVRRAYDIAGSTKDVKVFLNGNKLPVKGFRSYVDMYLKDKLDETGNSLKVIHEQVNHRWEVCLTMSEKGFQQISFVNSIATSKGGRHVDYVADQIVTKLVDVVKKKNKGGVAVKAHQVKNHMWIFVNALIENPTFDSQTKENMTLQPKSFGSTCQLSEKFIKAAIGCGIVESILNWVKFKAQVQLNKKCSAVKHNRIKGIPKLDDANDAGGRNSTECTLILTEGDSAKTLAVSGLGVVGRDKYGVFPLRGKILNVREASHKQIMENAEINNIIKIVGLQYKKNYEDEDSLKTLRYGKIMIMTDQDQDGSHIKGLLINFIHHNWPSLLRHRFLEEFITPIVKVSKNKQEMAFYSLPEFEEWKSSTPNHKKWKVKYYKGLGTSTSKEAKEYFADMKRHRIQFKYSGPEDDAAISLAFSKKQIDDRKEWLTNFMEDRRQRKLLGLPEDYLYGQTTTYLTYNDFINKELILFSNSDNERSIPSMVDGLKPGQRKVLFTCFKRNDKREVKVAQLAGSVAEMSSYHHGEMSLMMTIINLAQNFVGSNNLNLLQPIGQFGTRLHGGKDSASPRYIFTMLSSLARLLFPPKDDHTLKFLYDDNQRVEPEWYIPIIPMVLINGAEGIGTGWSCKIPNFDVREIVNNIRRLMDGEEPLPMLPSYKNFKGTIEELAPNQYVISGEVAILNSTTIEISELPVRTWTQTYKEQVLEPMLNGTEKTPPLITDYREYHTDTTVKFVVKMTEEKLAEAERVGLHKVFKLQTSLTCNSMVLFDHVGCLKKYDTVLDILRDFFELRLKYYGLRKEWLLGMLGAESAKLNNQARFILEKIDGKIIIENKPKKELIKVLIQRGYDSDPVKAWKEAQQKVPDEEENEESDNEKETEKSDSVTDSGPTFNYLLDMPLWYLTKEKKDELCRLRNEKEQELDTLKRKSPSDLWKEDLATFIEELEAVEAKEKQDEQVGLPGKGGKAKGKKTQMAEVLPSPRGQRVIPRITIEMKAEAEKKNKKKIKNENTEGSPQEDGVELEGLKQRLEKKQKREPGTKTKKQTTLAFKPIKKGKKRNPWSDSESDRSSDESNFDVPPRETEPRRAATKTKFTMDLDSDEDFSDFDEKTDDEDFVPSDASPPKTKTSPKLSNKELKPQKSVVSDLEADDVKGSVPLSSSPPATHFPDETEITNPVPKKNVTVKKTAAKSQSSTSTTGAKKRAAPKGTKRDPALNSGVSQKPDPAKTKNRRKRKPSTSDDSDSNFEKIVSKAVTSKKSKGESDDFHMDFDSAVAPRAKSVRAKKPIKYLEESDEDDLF
Summary of the method: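 Supercoiled pBR322 (0.25 µg) with 1 U human recombinant topoisomerase IIα and test compound, 60 min at 37 °C in 20 µl reaction buffer. Stopped with SDS/bromophenol blue/glycerol plus 50 µg/mL proteinase K, 30 min at 37 °C. Separated on 1% agarose at room temperature, ethidium bromide stained (1 µg/mL, TAE), UV-visualized.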

yA3 [4] = assay: Cytotoxicity against mouse yA3 cells after 24 to 96 hrs by MTS assay; assay type: functional, cell-based; summary of the method: as §1
B3 [5] = assay: Induction apoptosis in mouse B3 cells assessed as ROS production at 10 uM/L using DCFH-DA by flow cytometry relative to control; assay type: functional, cell-based; summary of the method: as §2
Craf/Cmyc [6] = assay: Induction apoptosis in mouse Craf/Cmyc cells assessed as ROS production at 10 uM/L using DCFH-DA by flow cytometry relative to control; assay type: functional, cell-based; summary of the method: as §2
A2C12 [7] = assay: Cytotoxicity against mouse A2C12 cells after 24 to 96 hrs by MTS assay; assay type: functional, cell-based; summary of the method: as §1
yB8 [8] = assay: Cytotoxicity against mouse yB8 cells after 24 to 96 hrs by MTS assay; assay type: functional, cell-based; summary of the method: as §1
yD12 [9] = assay: Induction apoptosis in mouse yD12 cells assessed as ROS production at 10 uM/L using DCFH-DA by flow cytometry relative to control; assay type: functional, cell-based; summary of the method: as §2
HUVEC [10] = assay: Antiangiogenic activity in HUVEC cocultured with human PaSMC assessed as morphological changes up to 200 nM after 72 hrs; assay type: functional, cell-based
Summary of the method: (§3)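 Primary HUVEC (passage 5, retrovirally labelled with RFP) and pulmonary artery vSMC (passage 5) co-seeded at 5×10^4 PaSMC plus 10×10^3 HUVEC per well in EGM-2, briefly spun at 200 g, attached 3 h. Compounds were then added at final 2–200 nM, two replicates per concentration. Networks formed over 72 h at 37 °C, 5% CO2, followed by automated imaging and image analysis of tube formation.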

yA7 [11] = assay: Induction apoptosis in mouse yA7 cells assessed as ROS production at 10 uM/L using DCFH-DA by flow cytometry relative to control; assay type: functional, cell-based; summary of the method: as §2
yD1 = assay: Induction apoptosis in mouse yD1 cells assessed as ROS production at 10 uM/L using DCFH-DA by flow cytometry relative to control; assay type: functional, cell-based; summary of the method: as §2
Nucleic Acid = assay: Binding affinity to salmon testes DNA by linear flow dichroism analysis; assay type: nucleic-acid assay; details: Salmonidae
Summary of the method: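 Salmon testes DNA (1.9 × 10^-3 M) in ETN buffer (10 mM Tris, 10 mM NaCl, 1 mM EDTA, pH 7). Linear dichroism spectra were recorded at 25 °C over a range of [drug]/[DNA] ratios on a spectropolarimeter converted for LD.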

yD12 [12] = assay: Cytotoxicity against mouse yD12 cells after 24 to 96 hrs by MTS assay; assay type: functional, cell-based; summary of the method: as §1
A-431 = assay: Cytotoxicity against human A431 cells after 72 hrs by trypan blue assay; assay type: functional, cell-based; details: A-431, 72 h
Summary of the method: (§4)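 A-431, HeLa and HL-60 cells at 4×10^4 per well, incubated 24 h. HeLa and A-431 then received fresh medium. Graded compound concentrations were added for a further 72 h at 37 °C, 5% CO2. Viability was counted by Trypan blue exclusion. IC50 is the concentration giving 50% reduction in cell number versus control: ≥3 independent experiments, triplicate samples, mean ± SD.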

Craf/Cmyc [13] = assay: Cytotoxicity against mouse Craf/Cmyc cells after 24 to 96 hrs by MTS assay; assay type: functional, cell-based; summary of the method: as §1
HeLa = assay: Cytotoxicity against human HeLa cells after 72 hrs by trypan blue assay; assay type: functional, cell-based; summary of the method: as §4
Mus musculus [14] = species: Mus musculus; assay: Induction apoptosis in mouse betaD5 cells assessed as ROS production at 10 uM/L using DCFH-DA by flow cytometry relative to control; assay type: functional, cell-based; summary of the method: as §2
A2C12 [15] = assay: Induction apoptosis in mouse A2C12 cells assessed as ROS production at 10 uM/L using DCFH-DA by flow cytometry relative to control; assay type: functional, cell-based; summary of the method: as §2
HUVEC [16] = assay: Antiangiogenic activity in HUVEC cocultured with human PaSMC assessed as reduction of total tube length at 125 nM after 72 hrs; assay type: functional; design: scale not given: the % may be the effect or the level left; summary of the method: as §3
Mus musculus [17] = species: Mus musculus; assay: Cytotoxicity against mouse betaD5 cells after 24 to 96 hrs by MTS assay; assay type: functional, cell-based; summary of the method: as §1
Mus musculus [18] = species: Mus musculus; assay: Induction apoptosis in mouse betaD10 cells assessed as ROS production at 10 uM/L using DCFH-DA by flow cytometry relative to control; assay type: functional, cell-based; summary of the method: as §2
HL-60 = assay: Cytotoxicity against human HL60 cells after 72 hrs by trypan blue assay; assay type: functional, cell-based; details: HL-60, 72 h; summary of the method: as §4
yA7 [19] = assay: Cytotoxicity against mouse yA7 cells after 24 to 96 hrs by MTS assay; assay type: functional, cell-based; summary of the method: as §1
Bos taurus = species: Bos taurus; assay: Inhibition of calf thymus topoisomerase 1-mediated relaxation of supercoiled pBR322 at 100 uM after 60 mins using ethidium bromide staining by agarose gel electrophoresis
Summary of the method: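 Supercoiled pBR322 (0.25 µg) with 2 U calf thymus topoisomerase I and test compound, 60 min at 37 °C in 20 µl reaction buffer. Stopped with SDS/bromophenol blue/glycerol plus 50 µg/mL proteinase K, 30 min at 37 °C. Run on 1% agarose at room temperature, stained with ethidium bromide 1 µg/mL in TAE, imaged under UV.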

yB8 [20] = assay: Induction apoptosis in mouse yB8 cells assessed as ROS production at 10 uM/L using DCFH-DA by flow cytometry relative to control; assay type: functional, cell-based; summary of the method: as §2
Mus musculus [21] = species: Mus musculus; assay: Cytotoxicity against mouse betaD10 cells after 24 to 96 hrs by MTS assay; assay type: functional, cell-based; summary of the method: as §1
[22] = Induction apoptosis in mouse Craf/Cmyc cells assessed as relative caspase activity at 10 uM/L after 2 hrs by rhodamine 110 fluorescence assay; assay type: functional
Summary of the method: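 Cells were pretreated with compound (10 µmol/L) for 2 h. The cell-permeable caspase substrate (Asp)2-rhodamine 110 (10 µmol/L) was then added for 2 h more. Caspase cleavage releases fluorescent rhodamine 110, and the read-out was mean fluorescence.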

With `CC[C@@]1(OC(=O)NCCNC(=O)CCCSSCCCC(=O)NCCNC(=O)O[C@]2(CC)C(=O)OCc3c2cc2n(c3=O)Cc3cc4ccccc4nc3-2)C(=O)OCc2c1cc1n(c2=O)Cc2cc3ccccc3nc2-1` as the compound, how does the Activity (A2B1) read?
Its Activity is “Active”.

And the Activity (B3 [1])?
The Activity was “Active”.

And the Activity (yA3 [2])?
The Activity was “Active”.

What about the Activity [3] of the same compound?
The Activity was “inactive”.

What about the Activity (yA3 [4]) of the same compound?
The Activity was “Active”.

And the Activity (B3 [5])?
The Activity was “Active”.

What about the Activity (Craf/Cmyc [6]) of the same compound?
Its Activity is “Active”.

And the Activity (A2C12 [7])?
Its Activity is “Active”.

And the Activity (yB8 [8])?
Its Activity is “Active”.

What about the Activity (yD12 [9]) of the same compound?
The Activity was “Active”.

And the Activity (HUVEC [10])?
Its Activity is “inactive”.

And the Activity (yA7 [11])?
Its Activity is “Active”.

And the Activity (yD1)?
Its Activity is “Active”.

What about the Activity (Nucleic Acid) of the same compound?
Its Activity is “inactive”.

What about the Activity (yD12 [12]) of the same compound?
The Activity was “Active”.

And the IC50 (A-431)?
Its IC50 is 30 nM.

And the Activity (Craf/Cmyc [13])?
Its Activity is “Active”.

What about the IC50 (HeLa) of the same compound?
Its IC50 is 170 nM.

What about the Activity (Mus musculus [14]) of the same compound?
Its Activity is “Active”.

What about the Activity (A2C12 [15]) of the same compound?
The Activity was “Active”.

What about the Activity (HUVEC [16]) of the same compound?
The Activity was 50%.

And the Activity (Mus musculus [17])?
Its Activity is “Active”.

And the Activity (Mus musculus [18])?
The Activity was “Active”.

What about the IC50 (HL-60) of the same compound?
Its IC50 is 290 nM.

And the Activity (yA7 [19])?
The Activity was “Active”.

What about the Activity (Bos taurus) of the same compound?
Its Activity is “inactive”.

And the Activity (yB8 [20])?
The Activity was “Active”.

And the Activity (Mus musculus [21])?
Its Activity is “Active”.

What does the source list for `CC[C@@]1(OC(=O)NCCNC(=O)CCCCCCCCC(=O)NCCNC(=O)O[C@]2(CC)C(=O)OCc3c2cc2n(c3=O)Cc3cc4ccccc4nc3-2)C(=O)OCc2c1cc1n(c2=O)Cc2cc3ccccc3nc2-1`?
Activity (A2B1): Active; Activity (B3 [1]): Active; Activity (yA3 [2]): Active; Activity [3]: inactive; Activity (yA3 [4]): Active; Activity (B3 [5]): Active; Activity (Craf/Cmyc [6]): Active; Activity (A2C12 [7]): Active; Activity (yB8 [8]): Active; fold change (FC) [22]: 8; Activity (yD1): Active; Activity (Nucleic Acid): inactive; Activity (yD12 [12]): Active; IC50 (A-431): 80 nM; Activity (Craf/Cmyc [13]): Active; IC50 (HeLa): 300 nM; Activity (Mus musculus [14]): Active; Activity (A2C12 [15]): Active; Activity (Mus musculus [17]): Active; IC50 (HL-60): 420 nM; Activity (yA7 [19]): Active; Activity (Bos taurus): inactive; Activity (Mus musculus [21]): Active
